Experimental data gathered from unrelated publications.
Target: Serine/threonine-protein kinase DCLK2 (DCLK2, Homo sapiens, UniProt Q8N568)
Sequence (Q8N568 1-766, as in one of the studies): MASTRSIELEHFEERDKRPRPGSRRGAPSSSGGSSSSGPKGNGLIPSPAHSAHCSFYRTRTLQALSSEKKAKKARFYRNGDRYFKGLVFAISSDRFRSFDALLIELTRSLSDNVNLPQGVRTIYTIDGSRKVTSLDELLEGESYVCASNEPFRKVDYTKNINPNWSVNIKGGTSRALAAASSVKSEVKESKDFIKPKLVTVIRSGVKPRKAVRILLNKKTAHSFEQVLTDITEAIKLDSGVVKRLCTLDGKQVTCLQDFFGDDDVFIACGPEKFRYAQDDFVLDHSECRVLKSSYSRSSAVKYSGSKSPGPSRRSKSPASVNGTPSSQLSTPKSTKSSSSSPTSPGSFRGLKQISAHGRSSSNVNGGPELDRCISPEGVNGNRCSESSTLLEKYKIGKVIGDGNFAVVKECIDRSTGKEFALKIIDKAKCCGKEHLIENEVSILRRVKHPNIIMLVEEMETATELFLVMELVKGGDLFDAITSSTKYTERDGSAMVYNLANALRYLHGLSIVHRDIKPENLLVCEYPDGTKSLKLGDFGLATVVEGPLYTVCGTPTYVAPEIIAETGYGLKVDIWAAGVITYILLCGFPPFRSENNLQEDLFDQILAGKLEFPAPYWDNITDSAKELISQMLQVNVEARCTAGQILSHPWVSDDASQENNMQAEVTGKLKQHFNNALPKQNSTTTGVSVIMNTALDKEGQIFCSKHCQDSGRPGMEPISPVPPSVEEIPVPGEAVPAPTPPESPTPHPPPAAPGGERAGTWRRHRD

N#CC1(c2ccccn2)CCN(Cc2cc(C(=O)O)c(=O)n3ccccc23)CC1  remaining binding (cell-free assay; competition with immobilised ligand; 1 µM): 100%
COc1ncccc1-c1cnn2ccc(N3CCN(C(=O)OC(C)C)CC3)nc12  remaining binding (binding; competition with immobilised ligand; 1 µM): 100%
Cc1nn(C)cc1-c1nc2c(N3CCN(Cc4ccc(Cl)cc4)CC3)c(Cl)cnc2[nH]1  remaining binding (binding; competition with immobilised ligand; 1 µM): 100%
COc1cc(Nc2ncc(F)c(Nc3ccc4c(n3)NC(=O)C(C)(C)O4)n2)cc(OC)c1OC  inhibition (binding; competition with immobilised ligand; 10 µM): 36%
CC(C)(C)c1cc(C=C(C#N)C#N)cc(Br)c1O  remaining activity (enzyme activity; inhibitor; 0.5 µM): 109%
Cn1cc(-c2cc(F)cc(N3CCn4c(cc5c4CCCC5)C3=O)c2CO)cc(Nc2ccc(N3CCN(C4COC4)CC3)cn2)c1=O  inhibition (enzyme activity; inhibitor; 0.1 µM): 10%
Cn1cncc1[C@@](O)(COc1ccc(C#N)cc1-c1ccc(OC(F)(F)F)cc1)c1ccc(C#N)cc1  remaining binding (cell-free assay; competition with immobilised ligand; 1 µM): 100%
O=c1[nH]c2ccccc2n1C1CCN(Cc2ccc(-c3[nH]c4cc5ncnc5cc4nc3-c3ccccc3)cc2)CC1  remaining signal (cell-free assay; 0.5 µM): 107%
Nc1ncc(-c2nc(N3CCOCC3)nc(N3CCOCC3)n2)c(C(F)F)n1  remaining binding (binding; competition with immobilised ligand; 10 µM): 86%
Cn1cc(-c2cccc(N3CCc4c(sc5c4CC(C)(C)C5)C3=O)c2CO)cc(Nc2ccncn2)c1=O  inhibition (enzyme activity; inhibitor; 1 µM): 3%
